These results are taken from ChEMBL document CHEMBL1122116, “Antiparasitic agents. 5. Synthesis and anthelmintic activities of novel 2-heteroaromatic-substituted isothiocyanatobenzoxazoles and benzothiazoles” (J Med Chem, 1982).

Data set [1] deals with Rodentolepis nana. As to the kind of experiment: Mouse oral clearance was measured against Hymenolepiasis nana. The data set is classed as functional. Also on record: concentration or dose not given beside the values. Summed up:
(§1)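 Mice experimentally infected with N. dubius (nematode) or H. nana (tapeworm) received the compound in the diet at 0.2%. Read-out is percent clearance of worms after oral dosing.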

Data set [2] concerns Heligmosomoides polygyrus. Put plainly: Mouse oral clearance was measured against Nematospiroides dubius. The data set is classed as functional. Also on record: concentration or dose not given beside the values. The gist of the method:
as §1

Data set [3] relates to Ovis aries. As to the kind of experiment: Percent reduction in nematode fecal egg count was measured in sheep following 50 mg/kg p.o. It is filed as functional. The conditions noted are these: route oral.
Data set [4] has as its system Ovis aries. As to the kind of experiment: Percent reduction in fecal egg count was measured in sheep dosed at 44 mg/kg. The data set is classed as functional.
The test system of data set [5] is Heligmosomoides polygyrus. Put plainly: Titration of anthelmintic activity against Nematospiroides dubius in mice at 0.0125 concentration of diet. It is filed as ADME, organism-based. The conditions noted are these: in vivo, po. The gist of the method:
(§2)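 Titration in mice experimentally infected with N. dubius, with the compound mixed into the diet at a series of levels. Read-out is nematode clearance.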

The test system of data set [6] is Heligmosomoides polygyrus. Put plainly: Titration of anthelmintic activity against Nematospiroides dubius in mice at 0.05 concentration of diet. The data set is classed as ADME, organism-based. The conditions noted are these: in vivo, po. Summed up: as §2
The test system of data set [7] is Heligmosomoides polygyrus. As to the kind of experiment: Titration of anthelmintic activity against Nematospiroides dubius in mice at 0.025 concentration of diet. To be noted: in vivo, po. It is filed as ADME, organism-based. The gist of the method:
as §2

Data set [8] deals with Heligmosomoides polygyrus. Put plainly: Titration of anthelmintic activity against Nematospiroides dubius in mice at 0.1 concentration of diet. The conditions noted are these: in vivo, po. It is filed as ADME, organism-based. The gist of the method: as §2
The test system of data set [9] is Heligmosomoides polygyrus. Put plainly: Titration of anthelmintic activity against Nematospiroides dubius in mice at 0.2 concentration of diet. The data set is classed as ADME, organism-based. The conditions noted are these: in vivo, po. Summed up: as §2
Data set [10] deals with Ovis aries. Put plainly: Percent reduction in fecal egg count was measured in sheep dosed at 58 mg/kg. It is filed as functional.
The subject of data set [11] is Ovis aries. As to the kind of experiment: Percent reduction in fecal egg count was measured in sheep dosed at 25 mg/kg. It is filed as functional.
For data set [12], the system named is Ovis aries. Put plainly: Percent reduction in fecal egg count was measured in sheep dosed at 50 mg/kg. The conditions noted are these: in vivo. It is filed as ADME, organism-based. Also on record: dose 50 mg/kg.
Data set [13] relates to Ovis aries. As to the kind of experiment: Percent reduction in fecal egg count was measured in sheep dosed at 100 mg/kg. It is filed as functional.

In the case of `S=C=Nc1ccc2nc(-c3ccc(N4CCOCC4)nc3)oc2c1.S=C=Nc1ccc2oc(-c3ccc(N4CCOCC4)nc3)nc2c1`, the Activity in data set [1] and in data set [2] was 0% each time. Also, in data set [3], the Reduction amounted to 27%.

Turning to `S=C=Nc1ccc2sc(-c3cccnc3)nc2c1`, the Activity in data set [1] is reported as 0%; in data set [2] it was 58%.

Turning to `CN(C)c1ccc(-c2nc3cc(N=C=S)ccc3o2)cn1.CN(C)c1ccc(-c2nc3ccc(N=C=S)cc3o2)cn1`, the Activity in [1] and in data set [2] was 0% in each case.

Turning to `S=C=Nc1ccc2nc(-c3ccccn3)sc2c1`, the figures for the Activity in data set [1] and in [2] were 75% and 0%, respectively. The compound also returned a Reduction in data set [3] of 65%.

Turning to `Cc1cc2nc(-c3cccnc3)oc2cc1N=C=S`, the Activity in data set [1] and in [2] was 0% each time. Moreover, the Reduction in data set [4] stood at 99%.

For `S=C=Nc1ccc2nc(-c3cnccn3)oc2c1.S=C=Nc1ccc2oc(-c3cnccn3)nc2c1`, the Activity in data set [2] is 0%. In data set [3], this compound yielded a Reduction of 93%.

In the case of `S=C=Nc1ccc2nc(-c3cccnc3)oc2c1`, the Activity in [1] came out at 0%; in data set [2] it was 46%. For the same compound, the Reduction in [3] worked out at 78%.

As to `S=C=Nc1ccc2sc(-c3cccs3)nc2c1`, the Activity is 0% in data set [1] and 61% in data set [2]. The same compound returned a Reduction in [3] of 57%.

In the case of `S=C=Nc1ccc2oc(-c3ccccc3)nc2c1`, the Activity in [1] came out at 0%; in data set [2] it was 60%. Also, the Reduction in data set [3] worked out at 57%.

On to `Cn1cccc1-c1nc2cc(N=C=S)ccc2o1`, for which the Activity in [1] worked out at 25%; in [5], 0%; in [6], 45%; in data set [7], 25%; in data set [2] it was 100%; in data set [8], 81%. The Activity in data set [9] turned out to be 100%. For the same compound, the Reduction in [3] amounted to 34%.

On to `S=C=Nc1ccc2nc(-c3ccccn3)oc2c1.S=C=Nc1ccc2oc(-c3ccccn3)nc2c1`, for which the Activity in data set [1] is 50%; in [2] it was 0%. Moreover, the Reduction in data set [3] came to 35%.

For `S=C=Nc1ccc2nc(-c3cccnc3)sc2c1.S=C=Nc1ccc2sc(-c3cccnc3)nc2c1`, the Activity in data set [1] was found to be 100%; in data set [2], 99%. The same compound came in with a Reduction in [3] of 99%.

For `S=C=Nc1ccc2oc(-c3cccs3)nc2c1`, the Activity was 0% in data set [1] and 98% in data set [2].

As for `CCN(CC)Cc1ccc(-c2nc3cc(N=C=S)ccc3o2)s1.Cl`, the Activity in data set [1] and in [2] was 0% in each case.

For the compound `S=C=Nc1ccc2sc(-c3ccccn3)nc2c1`, the Activity in data set [1] is 50%; in [2], 20%. The Reduction in data set [10] was determined as 36%.

For `c1ccc2[nH]c(-c3cscn3)nc2c1` [THIABENDAZOLE], the Activity in data set [5] was 40%; in data set [7], 47%; in [8], 89%; in data set [9], 96%.

As to `S=C=Nc1ccc2oc(-c3ccncc3)nc2c1`, the Activity in [1] and in data set [2] was 0% throughout. For the same compound, the Reduction in [3] amounted to 40%.

On to `S=C=Nc1ccc2oc(-c3ccc(CN4CCOCC4)o3)nc2c1`, for which the Activity in data set [1] and in data set [2] was 0% each time.

With `S=C=Nc1cc(Cl)c2oc(-c3ccc(Cl)nc3)nc2c1`, the Activity in [1] and in [2] was 0% each time.

On to `Cc1ccc(-c2nc3cc(N=C=S)ccc3o2)s1`, for which the values for the Activity in data set [1] and in data set [2] were 33% and 0%, respectively.

Take `Cc1ccsc1-c1nc2cc(N=C=S)ccc2o1`: the Activity was determined as 0% in [1] and 78% in [2].

Consider `S=C=Nc1ccc2oc(-c3sccc3CN3CCOCC3)nc2c1`, for which the Activity in data set [1] and in [2] was 0% throughout.

`S=C=Nc1ccc2nc(-c3cccnc3)oc2c1.S=C=Nc1ccc2oc(-c3cccnc3)nc2c1` came in with a Reduction in data set [11] of 94%.

In the case of `S=C=Nc1ccc2oc(-c3cccnc3)nc2c1`, the Reduction in data set [12] was 69%.

As for `S=C=Nc1ccnc(-c2nc3ccccc3o2)c1`, the Activity in data set [1] and in [2] was 0% throughout. The compound further gave a Reduction in data set [3] of 10%.

For `CN1CCN(Cc2ccc(-c3nc4cc(N=C=S)ccc4o3)s2)CC1`, the Activity in data set [1] and in data set [2] was 0% each time.

Regarding `S=C=Nc1ccc2[nH]c(-c3ccccn3)nc2c1`, the Activity in data set [1] came to 100%; in data set [2], 0%. Besides, the Reduction in [3] is listed as 100%.

In the case of `COc1cc2sc(-c3cccnc3)nc2cc1N=C=S`, the Activity in [1] is on record as 0%; in data set [2], 5%. Also, the Reduction in data set [3] is recorded as 40%.

With `Cn1cccc1-c1nc2cc(N=C=S)cc(Cl)c2o1`, the Activity in [1] and in data set [2] was 0% throughout.

Take `S=C=Nc1ccc2oc(-c3ccc(CN4CCOCC4)s3)nc2c1`: the results for the Activity in data set [1] and in [2] were 66% and 0%, respectively.

`Cc1cc2oc(-c3ccccn3)nc2cc1N=C=S`: the Activity in data set [1] and in data set [2] was 0% throughout. This compound registered a Reduction in data set [3] of 90%.

With `S=C=Nc1cc(Cl)c2oc(-c3cccnc3)nc2c1`, the Activity in [1] and in [2] was 0% throughout. Further, in data set [3], the Reduction was found to be 0%.

Regarding `S=C=Nc1ccc2oc(-c3ccco3)nc2c1`, the Activity was determined as 0% in [1]; 0% in [5]; 39% in [6]; 0% in data set [7]; 100% in data set [2]; 88% in data set [8]. In data set [9], this compound registered an Activity of 100%. The Reduction in data set [13] is on record as 97%.

For `S=C=Nc1ccc2nc(-c3cccs3)oc2c1`, the Activity in data set [1] and in data set [2] was 0% each time.

Consider `Cc1cc2oc(-c3cccnc3)nc2cc1N=C=S`, for which the Activity in data set [1] was 0%; in data set [2], 99%. The same compound returned a Reduction in [11] of 0%.

Take `Cc1ccc(-c2nc3cc(N=C=S)ccc3o2)o1`: the Activity is on record as 66% in data set [1] and 100% in [2]. In addition, in data set [13], the Reduction stood at 97%.

Take `S=C=Nc1cc(Cl)c2oc(-c3cccs3)nc2c1`: the Activity in data set [1] and in data set [2] was 0% each time.

Turning to `S=C=Nc1ccc2oc(-c3ccc(Cl)nc3)nc2c1`, the Activity in [1] and in data set [2] was 0% each time. The compound further gave a Reduction in [3] of 97%.

As to `CN1CCN(c2ccc(-c3nc4cc(N=C=S)ccc4o3)cn2)CC1`, the Activity in [1] and in data set [2] was 0% throughout. This compound had a Reduction in [3] of 0%.
